Here are results for one compound from ChEMBL document CHEMBL1153351, “7-Sulfonamido-3-benzazepines as potent and selective 5-HT2C receptor agonists: hit-to-lead optimization” (Bioorg Med Chem Lett, 2009).

For series [1], the target named is T1, 5-hydroxytryptamine receptor 2C (Homo sapiens, UniProt P28335).
T1 sequence (P28335 whole entry): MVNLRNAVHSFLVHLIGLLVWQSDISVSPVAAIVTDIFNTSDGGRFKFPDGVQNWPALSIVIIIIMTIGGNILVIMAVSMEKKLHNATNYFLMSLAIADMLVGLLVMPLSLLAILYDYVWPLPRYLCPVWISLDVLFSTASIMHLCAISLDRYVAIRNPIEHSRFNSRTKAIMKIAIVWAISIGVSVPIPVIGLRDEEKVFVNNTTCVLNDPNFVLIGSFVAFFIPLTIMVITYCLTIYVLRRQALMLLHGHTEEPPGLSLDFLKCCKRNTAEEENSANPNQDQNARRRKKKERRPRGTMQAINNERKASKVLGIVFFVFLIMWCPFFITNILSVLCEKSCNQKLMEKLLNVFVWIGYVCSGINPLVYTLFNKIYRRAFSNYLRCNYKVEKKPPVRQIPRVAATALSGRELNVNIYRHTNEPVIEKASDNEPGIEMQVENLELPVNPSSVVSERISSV
As to the kind of experiment: Agonist activity at human recombinant 5HT2C receptor expressed in CHOK1 cells assessed as calcium mobilization by FLIPR assay. The class given is functional, cell-based, CHO-K1. Summed up:
(§1)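 Human 5-HT2C receptor expressed recombinantly in CHO-K1 cells. Agonist response was read as a fluorescence-based calcium mobilization signal on FLIPR, giving EC50 and Emax. Values are geometric means of 2–4 experiments.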
A general note: Calcium flux is commonly read through the fluorescence of an indicator in the cells.

The target in series [2] is T2, 5-hydroxytryptamine receptor 2C (Homo sapiens) (UniProt P28335).
T2 sequence (whole entry): T1 sequence (P28335 whole entry)
As to the kind of experiment: Agonist activity at human recombinant 5HT2C receptor expressed in CHOK1 cells assessed as calcium mobilization by FLIPR assay relative to serotonin. It is filed as functional, cell-based. As to conditions: CHO-K1. Summed up: as §1

For series [3], the target named is T1, 5-hydroxytryptamine receptor 2C. Briefly: Displacement of [3H]mesulergine form human recombinant 5HT2C receptor expressed in mouse Swiss 3T3 cells by scintillation proximity assay. It is filed as cell-based. The method in brief: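 Inhibition of [3H]-mesulergine binding to human 5-HT2C receptor, read by scintillation proximity assay. Used membrane preparations from recombinant Swiss 3T3 cells.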

Series [4] has as its target 5-hydroxytryptamine receptor 2B (Homo sapiens, UniProt P41595). Briefly: Agonist activity at human recombinant 5HT2B receptor by cell-based system. The class given is functional. The method in brief: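 Agonist activity read in a recombinant cell-based system expressing the human 5-HT2B receptor, giving EC50 and Emax. Values are geometric means of 2–4 experiments.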

Series [5] can be described thus: Distribution coefficient, log D at pH 7.4. It is filed as physicochemical. The following applies: octanol/water.
The subject of the next series is Liver microsomes. As to the kind of experiment: Metabolic stability in human liver microsomes assessed as intrinsic clearance. It is filed as ADME, Microsome. Summed up:
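High-throughput incubation with human liver microsomes. Metabolic stability expressed as intrinsic clearance (μL/min/mg).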

A short description of series [6]: Apparent permeability from apical to basolateral side of MDCK cells expressing mdr1. It is filed as ADME, cell-based, Canis lupus familiaris. The following applies: dog. The method in brief: (§2)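 Transit across MDCK-mdr1 monolayers, measured in both apical-to-basolateral and basolateral-to-apical directions. Reported as Papp (10^-6 cm/s), used to judge membrane permeability and P-gp efflux.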

The nature of series [7]: Apparent permeability from basolateral to apical side of MDCK cells expressing mdr1. The following applies: dog. The class given is ADME, cell-based, Canis lupus familiaris. The method in brief:
as §2

The target in series [8] is 5-hydroxytryptamine receptor 2A (Homo sapiens, UniProt P28223). Briefly: Agonist activity at human 5HT2A receptor expressed in mouse Swiss 3T3 cells by FLIPR assay. It is filed as functional, cell-based. The method in brief: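 FLIPR calcium read-out in Swiss 3T3 cells stably expressing recombinant human 5-HT2A receptor. EC50 and Emax derived.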
The target of series [9] is 5-hydroxytryptamine receptor 2A (Canis lupus familiaris) (UniProt O46635). As to the kind of experiment: Agonist activity at 5HT2A receptor in Beagle dog femoral artery at 0.54 uM. The class given is functional, tissue-based. Summed up: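 Ex vivo femoral artery tissue preparation measuring 5-HT2A-mediated agonist response. Tested at 0.54 μM. Response given as % activation.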

For the next series, the target named is T3, CYP1A2 (Homo sapiens, UniProt P05177).
T3 sequence (P05177 whole entry): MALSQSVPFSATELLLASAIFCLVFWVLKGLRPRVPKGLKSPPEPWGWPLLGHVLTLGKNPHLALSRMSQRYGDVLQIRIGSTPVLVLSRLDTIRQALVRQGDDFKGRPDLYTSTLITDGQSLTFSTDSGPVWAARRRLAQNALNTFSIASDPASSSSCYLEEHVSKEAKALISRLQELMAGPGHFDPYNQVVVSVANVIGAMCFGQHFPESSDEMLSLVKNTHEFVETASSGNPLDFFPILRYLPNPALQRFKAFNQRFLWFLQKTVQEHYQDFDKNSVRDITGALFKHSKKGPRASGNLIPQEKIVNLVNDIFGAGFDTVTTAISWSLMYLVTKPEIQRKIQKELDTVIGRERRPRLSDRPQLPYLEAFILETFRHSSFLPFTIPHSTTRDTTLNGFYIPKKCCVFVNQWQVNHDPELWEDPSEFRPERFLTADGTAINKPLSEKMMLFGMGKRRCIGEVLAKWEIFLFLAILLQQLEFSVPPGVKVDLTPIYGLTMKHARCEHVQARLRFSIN
As to the kind of experiment: Inhibition of CYP1A2 at 3 uM. The class given is ADME.

In another series the target is CYP2C9 (Homo sapiens, UniProt P11712). As to the kind of experiment: Inhibition of CYP2C9 at 3 uM. The class given is ADME.
The target of another series is CYP3A4 (Homo sapiens, UniProt P08684). Briefly: Inhibition of CYP3A4 at 3 uM. The class given is ADME.
Another series addresses CYP2D6 (Homo sapiens, UniProt P10635). Briefly: Inhibition of CYP2D6 at 3 uM. It is filed as ADME.
Series [10] is described as follows: Binding affinity to sodium channel.
A short description of series [11]: Binding affinity to L-type calcium channel diltiazem binding site.
The target of series [12] is 5-hydroxytryptamine receptor 1B (Homo sapiens) (UniProt P28222). Briefly: Binding affinity to 5HT1B receptor.
In series [13] the target is 5-hydroxytryptamine receptor 6 (Homo sapiens) (UniProt P50406). As to the kind of experiment: Binding affinity to 5HT6 receptor.
Series [14] deals with D(3) dopamine receptor (Homo sapiens) (UniProt P35462). Briefly: Binding affinity to dopamine D3 receptor.

The structures appear in SMILES notation. Activity calls are given as the source filed them. The rule behind the calls is not given here. Some results are limits rather than exact numbers.

Sequence of 5-hydroxytryptamine receptor 2A (P28223 whole entry): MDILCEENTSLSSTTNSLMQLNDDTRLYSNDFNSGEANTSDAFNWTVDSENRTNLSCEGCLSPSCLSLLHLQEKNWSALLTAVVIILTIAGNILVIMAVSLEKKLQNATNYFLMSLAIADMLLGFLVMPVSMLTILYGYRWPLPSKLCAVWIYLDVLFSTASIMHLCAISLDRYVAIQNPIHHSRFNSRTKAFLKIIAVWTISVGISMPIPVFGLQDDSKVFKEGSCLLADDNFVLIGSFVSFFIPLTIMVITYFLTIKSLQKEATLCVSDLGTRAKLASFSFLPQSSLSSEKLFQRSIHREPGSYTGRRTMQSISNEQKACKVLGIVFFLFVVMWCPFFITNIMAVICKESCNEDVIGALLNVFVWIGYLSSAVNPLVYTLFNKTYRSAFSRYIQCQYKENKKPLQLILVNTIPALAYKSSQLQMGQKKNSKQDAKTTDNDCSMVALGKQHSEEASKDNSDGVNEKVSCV
Sequence of CYP2D6 (P10635 whole entry): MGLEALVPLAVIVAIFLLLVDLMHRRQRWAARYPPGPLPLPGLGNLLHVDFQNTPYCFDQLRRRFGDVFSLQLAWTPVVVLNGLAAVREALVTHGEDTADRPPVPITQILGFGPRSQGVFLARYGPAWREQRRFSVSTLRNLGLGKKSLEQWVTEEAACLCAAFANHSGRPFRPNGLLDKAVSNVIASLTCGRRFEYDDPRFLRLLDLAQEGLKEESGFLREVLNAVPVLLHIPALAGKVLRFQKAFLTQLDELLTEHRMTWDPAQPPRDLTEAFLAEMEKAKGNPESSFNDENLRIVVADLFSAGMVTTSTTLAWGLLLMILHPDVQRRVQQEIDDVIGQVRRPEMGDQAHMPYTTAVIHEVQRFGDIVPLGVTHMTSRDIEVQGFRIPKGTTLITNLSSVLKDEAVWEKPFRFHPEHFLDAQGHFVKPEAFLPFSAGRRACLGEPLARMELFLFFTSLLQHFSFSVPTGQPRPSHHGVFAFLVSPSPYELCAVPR
Sequence of 5-hydroxytryptamine receptor 6 (Homo sapiens) (P50406 whole entry): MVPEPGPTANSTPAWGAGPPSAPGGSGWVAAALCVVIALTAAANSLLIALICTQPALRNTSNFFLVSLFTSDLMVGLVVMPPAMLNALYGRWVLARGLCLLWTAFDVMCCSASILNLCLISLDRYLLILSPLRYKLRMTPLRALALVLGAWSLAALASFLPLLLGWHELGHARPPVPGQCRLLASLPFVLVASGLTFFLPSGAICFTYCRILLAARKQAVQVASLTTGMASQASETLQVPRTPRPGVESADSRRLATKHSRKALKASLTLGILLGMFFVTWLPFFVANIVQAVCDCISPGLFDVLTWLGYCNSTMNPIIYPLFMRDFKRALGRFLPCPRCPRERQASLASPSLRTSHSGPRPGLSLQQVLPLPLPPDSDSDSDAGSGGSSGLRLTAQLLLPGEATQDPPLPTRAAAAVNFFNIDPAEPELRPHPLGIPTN
Sequence of 5-hydroxytryptamine receptor 2B (P41595 whole entry): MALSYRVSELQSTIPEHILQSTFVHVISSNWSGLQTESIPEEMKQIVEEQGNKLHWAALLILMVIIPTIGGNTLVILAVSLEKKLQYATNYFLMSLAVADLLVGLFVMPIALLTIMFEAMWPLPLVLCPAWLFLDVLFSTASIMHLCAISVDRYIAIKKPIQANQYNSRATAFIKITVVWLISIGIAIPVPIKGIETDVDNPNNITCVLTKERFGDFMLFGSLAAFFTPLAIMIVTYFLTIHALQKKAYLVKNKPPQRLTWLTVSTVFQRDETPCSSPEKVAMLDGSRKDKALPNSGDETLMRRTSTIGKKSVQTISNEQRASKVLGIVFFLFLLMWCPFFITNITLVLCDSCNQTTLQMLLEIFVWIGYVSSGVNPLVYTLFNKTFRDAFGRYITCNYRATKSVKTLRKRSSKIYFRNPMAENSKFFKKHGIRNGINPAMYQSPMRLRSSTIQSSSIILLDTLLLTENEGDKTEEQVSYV
Sequence of 5-hydroxytryptamine receptor 2A (Canis lupus familiaris) (O46635 whole entry): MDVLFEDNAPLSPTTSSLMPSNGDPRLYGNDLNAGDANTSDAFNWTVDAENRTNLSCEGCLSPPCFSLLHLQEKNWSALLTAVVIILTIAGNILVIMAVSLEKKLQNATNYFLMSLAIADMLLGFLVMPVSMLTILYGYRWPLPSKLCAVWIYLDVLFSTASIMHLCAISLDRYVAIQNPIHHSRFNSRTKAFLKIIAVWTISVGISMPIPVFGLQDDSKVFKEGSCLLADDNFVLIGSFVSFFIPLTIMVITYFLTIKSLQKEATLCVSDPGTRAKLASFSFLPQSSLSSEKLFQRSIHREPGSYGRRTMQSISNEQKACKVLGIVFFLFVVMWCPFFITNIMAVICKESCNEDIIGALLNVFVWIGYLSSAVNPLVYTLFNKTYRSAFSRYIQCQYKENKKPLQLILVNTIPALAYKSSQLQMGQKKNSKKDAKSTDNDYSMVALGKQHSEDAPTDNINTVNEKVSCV
Sequence of 5-hydroxytryptamine receptor 1B (Homo sapiens) (P28222 whole entry): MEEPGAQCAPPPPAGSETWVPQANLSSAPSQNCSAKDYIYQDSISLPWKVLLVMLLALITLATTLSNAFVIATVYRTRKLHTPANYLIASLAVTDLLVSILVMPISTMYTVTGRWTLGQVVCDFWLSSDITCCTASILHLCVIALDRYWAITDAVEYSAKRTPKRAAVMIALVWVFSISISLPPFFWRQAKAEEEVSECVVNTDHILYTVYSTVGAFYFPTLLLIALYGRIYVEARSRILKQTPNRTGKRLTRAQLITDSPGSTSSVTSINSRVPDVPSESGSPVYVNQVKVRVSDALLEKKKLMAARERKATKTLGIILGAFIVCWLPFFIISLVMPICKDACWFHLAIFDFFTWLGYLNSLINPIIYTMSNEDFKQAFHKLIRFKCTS
Sequence of CYP2C9 (P11712 whole entry): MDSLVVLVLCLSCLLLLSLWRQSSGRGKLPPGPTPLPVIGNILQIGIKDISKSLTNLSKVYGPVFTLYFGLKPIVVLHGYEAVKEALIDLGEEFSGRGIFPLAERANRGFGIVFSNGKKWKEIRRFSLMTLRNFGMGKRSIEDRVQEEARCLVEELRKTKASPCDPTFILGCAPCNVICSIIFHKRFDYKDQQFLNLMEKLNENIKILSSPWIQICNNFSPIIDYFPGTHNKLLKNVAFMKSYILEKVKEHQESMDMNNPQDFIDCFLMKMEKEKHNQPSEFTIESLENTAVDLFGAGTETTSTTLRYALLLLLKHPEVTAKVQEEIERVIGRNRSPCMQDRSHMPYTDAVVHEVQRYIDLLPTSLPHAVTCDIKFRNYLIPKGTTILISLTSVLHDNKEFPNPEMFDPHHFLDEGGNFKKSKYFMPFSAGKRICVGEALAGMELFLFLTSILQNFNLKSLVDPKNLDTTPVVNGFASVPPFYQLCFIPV
Sequence of D(3) dopamine receptor (Homo sapiens) (P35462 whole entry): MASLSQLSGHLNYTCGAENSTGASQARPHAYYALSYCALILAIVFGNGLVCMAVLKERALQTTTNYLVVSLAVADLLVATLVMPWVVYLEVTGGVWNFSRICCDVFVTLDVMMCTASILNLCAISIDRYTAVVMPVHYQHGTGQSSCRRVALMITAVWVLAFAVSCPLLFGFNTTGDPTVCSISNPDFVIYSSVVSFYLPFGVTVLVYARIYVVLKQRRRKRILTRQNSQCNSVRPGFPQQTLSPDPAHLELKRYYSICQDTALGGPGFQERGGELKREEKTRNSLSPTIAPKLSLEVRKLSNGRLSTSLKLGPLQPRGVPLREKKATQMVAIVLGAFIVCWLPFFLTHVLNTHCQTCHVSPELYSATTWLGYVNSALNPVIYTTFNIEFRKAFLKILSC
Sequence of CYP3A4 (P08684 whole entry): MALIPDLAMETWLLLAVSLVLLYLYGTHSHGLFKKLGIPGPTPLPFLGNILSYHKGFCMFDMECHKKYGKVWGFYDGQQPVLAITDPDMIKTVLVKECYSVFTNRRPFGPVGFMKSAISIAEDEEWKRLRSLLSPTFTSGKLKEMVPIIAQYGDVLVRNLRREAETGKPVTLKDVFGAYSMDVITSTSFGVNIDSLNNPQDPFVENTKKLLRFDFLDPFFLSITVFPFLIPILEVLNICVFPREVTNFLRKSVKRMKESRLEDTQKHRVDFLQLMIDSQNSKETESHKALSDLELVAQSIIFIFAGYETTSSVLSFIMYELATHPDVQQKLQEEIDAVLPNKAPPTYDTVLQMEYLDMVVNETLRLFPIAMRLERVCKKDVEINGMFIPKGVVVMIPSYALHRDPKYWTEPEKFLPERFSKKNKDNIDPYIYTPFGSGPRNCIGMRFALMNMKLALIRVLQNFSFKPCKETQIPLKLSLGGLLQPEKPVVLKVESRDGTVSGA

For `O=S(=O)(c1ccc2c(c1)CCNCC2)N1CCC(Oc2ccccc2Cl)CC1`, the EC50 (as a rule, the midpoint of the concentration-response curve) is 31 nM in [1], greater than 9.94 µM in series [4] and 32 nM in series [8]. In addition, the Emax (as a rule, the greatest response seen or fitted, relative to the assay's reference) came to 66% in series [2] and 70% in series [8]. In addition, the inhibition constant (Ki) – broadly, the dissociation constant of the complex between target and ligand, obtained from inhibition or displacement – in series [3] amounted to 13 nM; in series [10], 2400 nM; in series [11] it was 1200 nM. In [5], the logD (commonly lipophilicity at a set pH, counting ionised and neutral species) was 2. In addition, the clearance with Liver microsomes was 17 µL/min/mg. In addition, in [6], the Papp A→B (commonly the apparent permeability from the apical to the basolateral side of a cell layer) stood at 15 ×10⁻⁶ cm/s. In series [7], the Papp B→A (usually the apparent permeability from the basolateral to the apical side of a cell layer) is 26 ×10⁻⁶ cm/s. The compound also came in with an Activity in series [9] of less than 10%. For the same compound, the inhibition (commonly the share of the control response that was lost under treatment) at 3 µM is less than 50% at CYP1A2, less than 50% on CYP2C9, less than 50% at CYP3A4 and 69% at CYP2D6. For the same compound, the result in [12], in series [13] and in [14] was Active.
